Data as given in ChEMBL document CHEMBL4689842, “EUbOPEN Chemogenomics Library wave 1” (2021).

Tested on: U2OS
Experiment: Multiplex assay against U2OS
Type: toxicity, cell-based
Conditions: human
Method in brief: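 Cells stained live at seeding with Hoechst33342, BioTracker Green Microtubule Cytoskeleton Dye, MitoTracker Red and Annexin V Alexa Fluor 680 were imaged on a CQ1 microscope at 37°C and 5% CO2 after compound addition. Their classification by CellPathfinder machine-learning gating ran from Hoechst high-intensity objects versus normal cells, to healthy, pyknosed or fragmented nuclei among normal cells, to mitotic or apoptotic among pyknosed cells. Tubulin, mitochondrial-mass and membrane-permeability phenotypes are per cents of healthy-nucleus cells.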

[1] = 12 h, 1 µM, compound concentration 1 uM, replicate 1
[2] = 12 h, 1 µM, compound concentration 1 uM, replicate 2
[3] = 12 h, 10 µM, compound concentration 10 uM, replicate 1
[4] = 12 h, 10 µM, compound concentration 10 uM, replicate 2
[5] = 24 h, 1 µM, compound concentration 1 uM, replicate 1
[6] = 24 h, 1 µM, compound concentration 1 uM, replicate 2
[7] = 24 h, 10 µM, compound concentration 10 uM, replicate 1
[8] = 24 h, 10 µM, compound concentration 10 uM, replicate 2
[9] = 48 h, 1 µM, compound concentration 1 uM, replicate 1
[10] = 48 h, 1 µM, compound concentration 1 uM, replicate 2
[11] = 48 h, 10 µM, compound concentration 10 uM, replicate 1
[12] = 48 h, 10 µM, compound concentration 10 uM, replicate 2

CN(C)C(=O)C(CCN1CCC(O)(c2ccc(Cl)cc2)CC1)(c1ccccc1)c1ccccc1.Cl [LOPERAMIDE HYDROCHLORIDE]
Population Apoptotic (%) [1]: 37% | Population Fragmented Nuclei (%) [1]: 11% | Population Healthy Nuclei (%) [1]: 69% | Population Hoechst High Intensity Objects (%) [1]: 4% | Population Membrane Permeable-Phenotype (%) [1]: 5% | Population Mitochondria Different-Phenotype (%) [1]: 82% | Population Mitotic Cells (%) [1]: 62% | Population Normal (%) [1]: 95% | Population Pyknosed Nuclei (%) [1]: 19% | Population Tubulin-Different-Phenotype (%) [1]: 87% | Total Cell Count [1]: 181 | Population Apoptotic (%) [2]: 25% | Population Fragmented Nuclei (%) [2]: 5% | Population Healthy Nuclei (%) [2]: 88% | Population Hoechst High Intensity Objects (%) [2]: 7% | Population Membrane Permeable-Phenotype (%) [2]: 11% | Population Mitochondria Different-Phenotype (%) [2]: 90% | Population Mitotic Cells (%) [2]: 75% | Population Normal (%) [2]: 92% | Population Pyknosed Nuclei (%) [2]: 6% | Population Tubulin-Different-Phenotype (%) [2]: 65% | Total Cell Count [2]: 55 | Population Apoptotic (%) [3]: 66% | Population Fragmented Nuclei (%) [3]: 16% | Population Healthy Nuclei (%) [3]: 42% | Population Hoechst High Intensity Objects (%) [3]: 5% | Population Membrane Permeable-Phenotype (%) [3]: 77% | Population Mitotic Cells (%) [3]: 33% | Population Normal (%) [3]: 95% | Population Pyknosed Nuclei (%) [3]: 40% | Total Cell Count [3]: 129 | Population Apoptotic (%) [4]: 82% | Population Fragmented Nuclei (%) [4]: 8% | Population Healthy Nuclei (%) [4]: 48% | Population Hoechst High Intensity Objects (%) [4]: 6% | Population Membrane Permeable-Phenotype (%) [4]: 94% | Population Mitochondria Different-Phenotype (%) [4]: 100% | Population Mitotic Cells (%) [4]: 17% | Population Normal (%) [4]: 93% | Population Pyknosed Nuclei (%) [4]: 43% | Population Tubulin-Different-Phenotype (%) [4]: 100% | Total Cell Count [4]: 64 | Population Apoptotic (%) [5]: 60% | Population Fragmented Nuclei (%) [5]: 10% | Population Healthy Nuclei (%) [5]: 74% | Population Hoechst High Intensity Objects (%) [5]: 5% | Population Membrane Permeable-Phenotype (%) [5]: 6% | Population Mitochondria Different-Phenotype (%) [5]: 84% | Population Mitotic Cells (%) [5]: 40% | Population Normal (%) [5]: 94% | Population Pyknosed Nuclei (%) [5]: 14% | Population Tubulin-Different-Phenotype (%) [5]: 75% | Total Cell Count [5]: 222 | Population Apoptotic (%) [6]: 53% | Population Fragmented Nuclei (%) [6]: 5% | Population Healthy Nuclei (%) [6]: 71% | Population Hoechst High Intensity Objects (%) [6]: 4% | Population Membrane Permeable-Phenotype (%) [6]: 16% | Population Mitochondria Different-Phenotype (%) [6]: 89% | Population Mitotic Cells (%) [6]: 46% | Population Normal (%) [6]: 95% | Population Pyknosed Nuclei (%) [6]: 22% | Population Tubulin-Different-Phenotype (%) [6]: 62% | Total Cell Count [6]: 68 | Population Apoptotic (%) [7]: 92% | Population Fragmented Nuclei (%) [7]: 23% | Population Healthy Nuclei (%) [7]: 18% | Population Hoechst High Intensity Objects (%) [7]: 4% | Population Membrane Permeable-Phenotype (%) [7]: 92% | Population Mitochondria Different-Phenotype (%) [7]: 100% | Population Mitotic Cells (%) [7]: 7% | Population Normal (%) [7]: 95% | Population Pyknosed Nuclei (%) [7]: 57% | Population Tubulin-Different-Phenotype (%) [7]: 100% | Total Cell Count [7]: 146 | Population Apoptotic (%) [8]: 98% | Population Fragmented Nuclei (%) [8]: 10% | Population Healthy Nuclei (%) [8]: 26% | Population Hoechst High Intensity Objects (%) [8]: 10% | Population Membrane Permeable-Phenotype (%) [8]: 86% | Population Mitochondria Different-Phenotype (%) [8]: 95% | Population Mitotic Cells (%) [8]: 1% | Population Normal (%) [8]: 89% | Population Pyknosed Nuclei (%) [8]: 62% | Population Tubulin-Different-Phenotype (%) [8]: 95% | Total Cell Count [8]: 70 | Population Apoptotic (%) [9]: 60% | Population Fragmented Nuclei (%) [9]: 6% | Population Healthy Nuclei (%) [9]: 78% | Population Hoechst High Intensity Objects (%) [9]: 6% | Population Mitochondria Different-Phenotype (%) [9]: 72% | Population Mitotic Cells (%) [9]: 40% | Population Normal (%) [9]: 93% | Population Pyknosed Nuclei (%) [9]: 15% | Population Tubulin-Different-Phenotype (%) [9]: 59% | Total Cell Count [9]: 345 | Population Apoptotic (%) [10]: 61% | Population Fragmented Nuclei (%) [10]: 7% | Population Healthy Nuclei (%) [10]: 68% | Population Hoechst High Intensity Objects (%) [10]: 3% | Population Membrane Permeable-Phenotype (%) [10]: 8% | Population Mitochondria Different-Phenotype (%) [10]: 65% | Population Mitotic Cells (%) [10]: 38% | Population Normal (%) [10]: 96% | Population Pyknosed Nuclei (%) [10]: 23% | Population Tubulin-Different-Phenotype (%) [10]: 47% | Total Cell Count [10]: 118 | Population Apoptotic (%) [11]: 98% | Population Fragmented Nuclei (%) [11]: 33% | Population Healthy Nuclei (%) [11]: 5% | Population Hoechst High Intensity Objects (%) [11]: 9% | Population Membrane Permeable-Phenotype (%) [11]: 100% | Population Mitochondria Different-Phenotype (%) [11]: 100% | Population Mitotic Cells (%) [11]: 1% | Population Normal (%) [11]: 90% | Population Pyknosed Nuclei (%) [11]: 61% | Population Tubulin-Different-Phenotype (%) [11]: 100% | Total Cell Count [11]: 177 | Population Apoptotic (%) [12]: 100% | Population Fragmented Nuclei (%) [12]: 21% | Population Healthy Nuclei (%) [12]: 30% | Population Hoechst High Intensity Objects (%) [12]: 21% | Population Membrane Permeable-Phenotype (%) [12]: 95% | Population Mitotic Cells (%) [12]: 0% | Population Normal (%) [12]: 78% | Population Pyknosed Nuclei (%) [12]: 48% | Total Cell Count [12]: 92
